Values joined by “and” are separate entries in the source; they are usually repeats but may differ in a detail not shown here. Equal values may be shown once.
What was measured:
[1] = system: Mus musculus; assay: Number of survivors out of 6 ip implanted EAC leukemia mouse tested after 80 days at 10 mg/kg; type: functional; details: route intraperitoneal
How it was run: (§1)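 Drug dissolved and diluted in saline just before use, given ip for 5 consecutive days starting 24 h after implant. Six mice per dose. Survivors counted at 80 days; ILS % taken from mean survival time of treated vs control mice.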

[2] = system: Mus musculus; assay: Effect on ip implanted sarcoma 180 by ip administration for 5 days at 20 mg/kg was measured as increase in mean life span; type: functional; details: Sarcoma-180, ip, 120 h, route intraperitoneal
How it was run: (§2)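 Saline-dissolved drug was dosed ip daily for 5 consecutive days starting 24 h later. Readout was ILS % (mean survival time of treated vs control) over an 80-day observation.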

[3] = system: Mus musculus; assay: Effect on ip implanted sarcoma 180 by ip administration for 5 days at 40 mg/kg was measured as increase in mean life span; type: functional; details: Sarcoma-180, ip, 120 h, route intraperitoneal; how it was run: as §2
[4] = system: Mus musculus; assay: Effect on ip implanted sarcoma 180 by ip administration for 5 days at 80 mg/kg was measured as increase in mean life span; type: functional; details: Sarcoma-180, ip, 120 h, route intraperitoneal; how it was run: as §2
[5] = system: Mus musculus; assay: Antitumor activity against ip implanted L1210 leukemia in mouse after ip administration of 1.25 mg/kg for 5 days expressed as increase in mean life span; type: functional; details: 120 h, route intraperitoneal
How it was run: (§3)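 Drug was dissolved in 0.9% NaCl, diluted just before use and given ip once daily for 5 consecutive days, starting 24 h after transplant. ILS % = mean survival time of treated vs control mice, observed for 80 days.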

[6] = system: Mus musculus; assay: Number of survivors out of 6 ip implanted P388 leukemia mouse tested after 80 days at 10 mg/kg; type: functional; details: route intraperitoneal
How it was run: (§4)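 P388 leukemia, 10^6 ascitic cells implanted ip in female BDF1 mice. Drug in saline given ip for 5 consecutive days from 24 h after transplant. Groups of six per dose level. Survivors/total recorded at the 80-day end of observation; ILS % from treated/control mean survival time.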

[7] = system: Mus musculus; assay: Number of survivors out of 6 ip implanted P388 leukemia mouse tested after 80 days at 20 mg/kg; type: functional; details: route intraperitoneal; how it was run: as §4
[8] = system: Mus musculus; assay: Number of survivors out of 6 ip implanted P388 leukemia mouse tested after 80 days at 40 mg/kg; type: functional; details: route intraperitoneal; how it was run: as §4
[9] = system: Mus musculus; assay: Number of survivors out of 6 ip implanted sarcoma 180 leukemia mouse tested after 80 days at 40 mg/kg; type: functional; details: route intraperitoneal; how it was run: as §1
[10] = system: Mus musculus; assay: Number of survivors out of 6 ip-ip implanted EAC leukemia mouse tested after 80 days at 80 mg/kg; type: functional; how it was run: as §1
[11] = system: Mus musculus; assay: Number of survivors out of 6 ip-ip implanted L1210 leukemia mouse tested after 80 days at 20 mg/kg; type: functional
How it was run: (§5)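 Female BDF1 mice implanted ip with ascitic fluid holding 10^5 L1210 cells. Saline-dissolved drug given ip daily on days 1-5, starting 24 h after implant. Six mice per dose group, followed 80 days. Survivors/total counted at day 80; ILS % from mean survival time vs controls.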

[12] = system: Mus musculus; assay: Number of survivors out of 6 ip-ip implanted L1210 leukemia mouse tested after 80 days at 40 mg/kg; type: functional; how it was run: as §5
[13] = system: Mus musculus; assay: Number of survivors out of 6 ip-iv implanted L1210 leukemia mouse tested after 80 days at 30 mg/kg; type: functional
How it was run: (§6)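 Female BDF1 mice bearing ip-implanted leukemia: 10^5 cells for L1210, 10^6 cells for P388. Drug dissolved in saline, given iv for 5 consecutive days beginning 24 h post-implant. Six mice per dose. Survivors scored at 80 days; ILS % from mean survival time relative to controls.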

[14] = system: Mus musculus; assay: Number of survivors out of 6 ip-iv implanted P388 leukemia mouse tested after 80 days at 20 mg/kg; type: functional; how it was run: as §6
[15] = system: Mus musculus; assay: Effect on ip implanted EAC by ip administration at 20 mg/kg was for 5 days measured as increase in mean life span; type: functional; details: 120 h, route intraperitoneal
How it was run: (§7)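 Drug in 0.9% NaCl was given ip for 5 consecutive days from 24 h after inoculation. ILS % came from treated vs control mean survival time, followed for 80 days.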

[16] = system: Mus musculus; assay: Effect on ip implanted EAC by ip administration for 5 days at 10 mg/kg was measured as increase in mean life span; type: functional; details: 120 h, route intraperitoneal; how it was run: as §7
[17] = system: Mus musculus; assay: Antitumor activity against ip implanted L1210 leukemia in mouse after ip administration of 10 mg/kg for 5 days expressed as increase in mean life span; type: functional; details: Mus musculus, L1210, ip, 120 h, route intraperitoneal; how it was run: as §3
[18] = system: Mus musculus; assay: Antitumor activity against ip implanted L1210 leukemia in mouse after ip administration of 20 mg/kg for 5 days expressed as increase in mean life span; type: functional; details: 120 h, route intraperitoneal; how it was run: as §3
[19] = system: Mus musculus; assay: Antitumor activity against ip implanted L1210 leukemia in mouse after ip administration of 30 mg/kg for 5 days expressed as increase in mean life span; type: functional; details: Mus musculus, L1210, ip, 120 h, route intraperitoneal; how it was run: as §3
[20] = system: Mus musculus; assay: Antitumor activity against ip implanted L1210 leukemia in mouse after ip administration of 40 mg/kg for 5 days expressed as increase in mean life span; type: functional; details: 120 h, route intraperitoneal; how it was run: as §3
[21] = system: Mus musculus; assay: Antitumor activity against ip implanted L1210 leukemia in mouse after ip administration of 5 mg/kg for 5 days expressed as increase in mean life span; type: functional; details: Mus musculus, L1210, ip, 120 h, route intraperitoneal; how it was run: as §3
[22] = system: Mus musculus; assay: Antitumor activity against iv implanted L1210 leukemia in mouse after ip administration of 10 mg/kg for 5 days expressed as increase in mean life span; type: functional
[23] = system: Mus musculus; assay: Antitumor activity against iv implanted L1210 leukemia in mouse after ip administration of 20 mg/kg for 5 days expressed as increase in mean life span; type: functional
[24] = system: Mus musculus; assay: Number of survivors out of 6 ip implanted L1210 leukemia mouse, tested after 80 days at 30 mg/kg; type: functional; details: route intraperitoneal; how it was run: as §5
[25] = system: Mus musculus; assay: Effect on ip implanted EAC by ip administration for 5 days at 40 mg/kg was measured as increase in mean life span; type: functional; details: 120 h, route intraperitoneal; how it was run: as §7
[26] = system: Mus musculus; assay: Effect on ip implanted EAC by ip administration for 5 days at 5 mg/kg was measured as increase in mean life span; type: functional; details: 120 h, route intraperitoneal; how it was run: as §7
[27] = system: Mus musculus; assay: Effect on ip implanted EAC by ip administration for 5 days at 80 mg/kg was measured as increase in mean life span; type: functional; details: 120 h, route intraperitoneal; how it was run: as §7
[28] = system: Mus musculus; assay: Effect on ip implanted sarcoma 180 by ip administration for 5 days at 10 mg/kg was measured as increase in mean life span; type: functional; details: Sarcoma-180, ip, 120 h, route intraperitoneal; how it was run: as §2
[29] = system: Mus musculus; assay: Inhibition of sc implanted syngeneic colon 38 carcinoma by ip administration at 20 mg/kg was on 1, 3, 5, 7, 9 days measured as inhibition ratio; type: functional; details: route subcutaneous
How it was run: (§8)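 Tumor homogenate (70 mg) implanted into the axillary region of female BDF1 mice. Drug dissolved in 0.9% NaCl and diluted with saline just before use, then given ip on days 1, 3, 5, 7 and 9. Tumor length and width were measured by caliper on day 20 after inoculation and converted to estimated weight. Result reported as treated vs control tumor weight, T/C %.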

[30] = system: Mus musculus; assay: Inhibition of sc implanted syngeneic colon 38 carcinoma by ip administration at 30 mg/kg was on 1, 3, 5, 7, 9 days measured as inhibition ratio; type: functional; details: route subcutaneous; how it was run: as §8
[31] = system: Mus musculus; assay: Inhibition of sc implanted syngeneic colon 38 carcinoma by ip administration at 40 mg/kg was on 1, 3, 5, 7, 9 days measured as inhibition ratio; type: functional; details: route subcutaneous; how it was run: as §8
[32] = system: Mus musculus; assay: Inhibition of sc implanted syngeneic colon 38 carcinoma by ip administration at 50 mg/kg was on 1, 3, 5, 7, 9 days measured as inhibition ratio; type: functional; details: route subcutaneous; how it was run: as §8
[33] = system: Mus musculus; assay: Number of survivors out of 6 ip-ip implanted EAC leukemia mouse tested after 80 days at 40 mg/kg; type: functional; how it was run: as §1
[34] = system: Mus musculus; assay: Number of survivors out of 6 ip implanted sarcoma 180 leukemia mouse tested after 80 days at 80 mg/kg; type: functional; details: route intraperitoneal; how it was run: as §1
[35] = system: Mus musculus; assay: Number of survivors out of 6 ip-ip implanted EAC leukemia mouse tested after 80 days at 20 mg/kg; type: functional; how it was run: as §1
[36] = system: Mus musculus; assay: Effect on ip implanted syngeneic B16 melanoma by ip administration of 20 mg/kg for 9 days measured as increase in mean life span; details: 216 h
[37] = system: Mus musculus; assay: Effect on ip implanted syngeneic B16 melanoma by ip administration for 9 days at 5 mg/kg was measured as increase in mean life span; details: 216 h
[38] = system: Mus musculus; assay: Effect on ip implanted syngeneic B16 melanoma by ip administration for 9 days at 10 mg/kg was measured as increase in mean life span; details: 216 h
[39] = system: Mus musculus; assay: Effect on ip implanted syngeneic B16 melanoma by ip administration for 9 days at 2.5 mg/kg was measured as increase in mean life span; details: 216 h
[40] = system: Mus musculus; assay: Antitumor activity against ip implanted P388 leukemia in mouse after iv administration of 10 mg/kg for 5 days expressed as increase in mean life span; details: 120 h
[41] = system: Mus musculus; assay: Antitumor activity against ip implanted P388 leukemia in mouse after iv administration of 20 mg/kg for 5 days expressed as increase in mean life span; details: 120 h
[42] = system: Mus musculus; assay: Antitumor activity against ip implanted L1210 leukemia in mouse after iv administration of 30 mg/kg for 5 days expressed as increase in mean life span; details: 120 h

Cc1c2cc[n+]([C@@H]3OC[C@H](O)[C@H](O)[C@H]3O)cc2c(C)c2c1[nH]c1ccc(O)cc12.[Br-]
Cures@ 10mg/kg [1]: 1
ILS at 20 mg/kg [2]: 282%
ILS at 40 mg/kg [3]: > 339%
ILS at 80 mg/kg [4]: > 353%
ILS at 1.25 mg/kg [5]: 37%
Cures [6]: 1
Cures [7]: 3
Cures [8]: 6
Cures@ 40mg/kg [9]: 2
Cures [10]: 5
Cures [11]: 1
Cures [12]: 4
Cures [13]: 2
Cures [14]: 2
ILS at 20 mg/kg [15]: > 338%
ILS at 10 mg/kg [16]: > 297%
ILS at 10 mg/kg [17]: 113%
ILS at 20 mg/kg [18]: > 251%
ILS at 30 mg/kg [19]: > 860%
ILS at 40 mg/kg [20]: > 713%
ILS at 5 mg/kg [21]: 57%
ILS [22]: 82% and >214%
ILS [23]: 198% and >549%
Cures [24]: 5
ILS at 40 mg/kg [25]: > 518%
ILS at 5 mg/kg [26]: 95%
ILS at 80 mg/kg [27]: > 492%
ILS at 10 mg/kg [28]: 117%
T/C @ 20mg/kg [29]: 66%
T/C @ 30mg/kg [30]: 59%
T/C @ 40mg/kg [31]: 7%
T/C @ 50mg/kg [32]: 4%
Cures@ 40mg/kg [33]: 5
Cures@ 80 mg/kg [34]: 2
Cures@ 20mg/kg [35]: 1
ILS at 20 mg/kg [36]: 60%
ILS at 5 mg/kg [37]: 44%
ILS at 10 mg/kg [38]: 46%
ILS at 2.5 mg/kg [39]: 38%
ILS at 10 mg/kg [40]: 83%
ILS at 20 mg/kg [41]: > 394%
ILS at 30 mg/kg [42]: > 344%

Source: ChEMBL document CHEMBL1124260, “Synthesis and antitumor activity of quaternary ellipticine glycosides, a series of novel and highly active antitumor agents” (1988)
